Test results published in ChEMBL document CHEMBL1146554, “Antioxidative meroterpenoids from the brown alga Cystoseira crinita” (J Nat Prod, 2003).
Values after ≈ are worked out from the molar mass of the structure shown. Active and inactive are the calls of the source. No cut-off for these calls is given here.

Key:
[1] = Antioxidant activity assessed as inhibition of FeSO4-induced lipid peroxidation at 8 uM by TBARS assay; format: functional
In short: (§1)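 Linolenic acid methyl ester oxidized under FeSO4 catalysis in 50 mM phosphate buffer pH 7.2 at 50 °C. BHT in ethanol added to stop further oxidation. TBARS developed with trichloroacetic and thiobarbituric acid, 60 °C for 30 min. Read A532 minus A600 background. % inhibition calculated versus uninhibited control, with blank and sample-blank corrections.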

[2] = ABTS radical scavenging activity assessed as trolox equivalents by TEAC assay; format: physicochemical
In short: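 ABTS radical cation made by passing ABTS in PBS through manganese dioxide, then filtered (0.2 µm). Diluted in 5 mM PBS pH 7.4 to A734 0.700 and preincubated 2 h at room temperature. 1 mL radical mixed with 200 µL ethanolic sample, vortexed 30 s, centrifuged. A734 of lower phase read exactly 2 min after mixing. PBS and ethanol blanks included. Trolox standards used; value is mM Trolox equivalent to 1.0 mM compound.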

[3] = Antioxidant activity assessed as inhibition of FeSO4-induced lipid peroxidation at 164 uM by TBARS assay; format: functional; in short: as §1
[4] = target: Human immunodeficiency virus type 1 reverse transcriptase (Human immunodeficiency virus 1) (UniProt Q72547); experiment: Inhibition of HIV1 reverse transcriptase at 66 ug/ml by ELISA
In short: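 HIV-1 RT activity inhibition measured by ELISA with the test compound at 66 µg/mL.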

[5] = test system: Aspergillus pseudoglaucus; experiment: Antimicrobial activity against Eurotium repens at 50 ug/disk by agar diffusion assay; format: functional, organism-based
In short: (§2)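 Agar diffusion assay with discs loaded at 50 µg/disk, run against the bacteria, fungi and the green microalga Chlorella fusca.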

[6] = Antioxidant activity assessed as inhibition of FeSO4-induced lipid peroxidation at 82 uM by TBARS assay; format: functional; in short: as §1
[7] = test system: Radical scavenging activity; experiment: Antioxidant activity assessed as DPPH radical scavenging activity at 6 uM after 30 mins; format: functional
In short: (§3)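 Samples in EtOH (100 µL) mixed with 25 µL of 1 mM DPPH in EtOH plus 75 µL EtOH, then shaken briefly. Kept 30 min at room temperature in the dark. Absorbance read at 517 nm. % scavenging calculated against control, with blank and sample-blank corrections.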

Mycotypha microspora = experiment: Antimicrobial activity against Mycotypha microspora at 50 ug/disk by agar diffusion assay; format: functional, organism-based; in short: as §2
Priestia megaterium = experiment: Antimicrobial activity against Bacillus megaterium at 50 ug/disk by agar diffusion assay; format: functional, organism-based; in short: as §2
[8] = test system: Radical scavenging activity; experiment: Antioxidant activity assessed as DPPH radical scavenging activity at 58 uM after 30 mins; format: functional; in short: as §3
MCF7 = experiment: Cytotoxicity against human MCF7 cells; format: functional
In short: (§4)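 Cytotoxicity tested on HM02 gastric adenocarcinoma, HepG2 hepatocellular carcinoma and MCF7 breast adenocarcinoma lines following NCI standards.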

[9] = test system: Radical scavenging activity; experiment: Antioxidant activity assessed as DPPH radical scavenging activity at 12 uM after 30 mins; format: functional; in short: as §3
[10] = Antioxidant activity assessed as inhibition of FeSO4-induced lipid peroxidation at 33 uM by TBARS assay; format: functional; in short: as §1
[11] = test system: Radical scavenging activity; experiment: Antioxidant activity assessed as DPPH radical scavenging activity at 23 uM after 30 mins; format: functional; in short: as §3
HepG2 [12] = experiment: Cytotoxicity against human HepG2 cells; format: functional; in short: as §4
HepG2 [13] = experiment: Cytotoxicity against human HepG2 cells at 10 ug/ml; format: functional; settings: read-out: GI
[14] = Antioxidant activity assessed as inhibition of FeSO4-induced lipid peroxidation at 16 uM by TBARS assay; format: functional; in short: as §1
[Chlorella] fusca = Antimicrobial activity against 'Chlorella' fusca at 50 ug/disk by agar diffusion assay; format: functional, organism-based; settings: Scenedesmus fuscus; in short: as §2
[15] = test system: Radical scavenging activity; experiment: Antioxidant activity assessed as DPPH radical scavenging activity at 230 uM after 30 mins; format: functional; in short: as §3
Microbotryum violaceum = experiment: Antimicrobial activity against Microbotryum violaceum at 50 ug/disk by agar diffusion assay; format: functional, organism-based; in short: as §2
[16] = Superoxide radical scavenging activity assessed as trolox equivalents by photochemiluminescence assay
In short: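 Photochemiluminescence with luminol acting as photosensitizer and detection reagent, generating superoxide. Mix of 2.29 mL reagent 1 (solvent/diluent), 200 µL buffer reagent, 25 µL photosensitizer and 10 µL sample in ethanol or Trolox standard in water. Antioxidant capacity taken from the integral under the curve and expressed as Trolox equivalents.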

[17] = test system: Radical scavenging activity; experiment: Antioxidant activity assessed as DPPH radical scavenging activity at 115 uM after 30 mins; format: functional; in short: as §3
Escherichia coli = experiment: Antimicrobial activity against Escherichia coli at 50 ug/disk by agar diffusion assay; format: functional, organism-based; in short: as §2
[18] = Cytotoxicity against human HM02 cells; format: functional; in short: as §4

Row | Compound | inhibition [1] [%] | Activity [2] [mmol/L] | inhibition [3] [%] | Activity [4] | Activity [5] | inhibition [6] [%] | Activity [7] [%] | Activity (Mycotypha microspora) | Activity (Priestia megaterium) | Activity [8] [%] | GI50 (MCF7) [µg/mL] | LC50 (MCF7) [µg/mL] | TGI (MCF7) [µg/mL] | Activity [9] [%] | inhibition [10] [%] | Activity [11] [%] | GI50 (HepG2 [12]) [µg/mL] | LC50 (HepG2 [12]) [µg/mL] | TGI (HepG2 [12]) [µg/mL] | inhibition of growth at 10 µg/mL (HepG2 [13]) [%] | also measured
1 | C/C(=C/CC/C(C)=C/CC/C(C)=C/C(=O)C/C(C)=C/Cc1cc(O)cc(C)c1O)CO | 10.6 | 0.09 | 73.7 | inactive | inactive | 67.2 | 8 | inactive | inactive | 64.8 | 2.2 (≈ 5.16 µM) | > 10 | 5.1 (≈ 12 µM) | 12.3 | 32.1 | 25.1 | 7.1 (≈ 16.6 µM) | > 10 | > 10 | 86 | inhibition [14]: 14.8%; Activity ([Chlorella] fusca): inactive; Activity [15]: 96.4%; Activity (Microbotryum violaceum): inactive; Activity [16]: 0.59 mmol/L; Activity [17]: 96.1%; Activity (Escherichia coli): inactive; GI50 [18]: 2.3 µg/mL (≈ 5.39 µM); LC50 [18]: > 10 µg/mL; TGI [18]: 7.4 µg/mL (≈ 17.3 µM)
2 | C/C(=C/CC/C(C)=C/CC/C(C)=C\C(=O)C/C(C)=C/Cc1cc(O)cc(C)c1O)CO | 12 | 0.09 | 73.4 | inactive | inactive | 69.8 | 9.1 | inactive | inactive | 80.1 | 1.8 (≈ 4.22 µM) | > 10 | 4 (≈ 9.38 µM) | 15.2 | 31.5 | 31.2 | 6.8 (≈ 15.9 µM) | > 10 | > 10 | 87 | inhibition [14]: 18.3%; Activity ([Chlorella] fusca): inactive; Activity [15]: 96.7%; Activity (Microbotryum violaceum): inactive; Activity [16]: 0.51 mmol/L; Activity [17]: 96%; Activity (Escherichia coli): inactive; GI50 [18]: 1.8 µg/mL (≈ 4.22 µM); LC50 [18]: > 10 µg/mL; TGI [18]: 6 µg/mL (≈ 14.1 µM)
